Data as given in ChEMBL document CHEMBL4014347, “Targeting Mycolic Acid Transport by Indole-2-carboxamides for the Treatment of Mycobacterium abscessus Infections” (J Med Chem, 2017).
Values after ≈ are worked out from the molar mass of the structure shown. Active and inactive are the calls of the source. The calls are words filed in the database; no cut-off is given here.

Experiments:
Cytochrome P450 2D6 = Cytochrome P450 2D6 (Homo sapiens, UniProt P10635); assay: Inhibition of CYP2D6 in human liver microsomes preincubated for 5 mins followed by NADPH addition measured after 10 mins by LC-MS/MS analysis; assay type: ADME
CYP2C9 = CYP2C9 (Homo sapiens, UniProt P11712); assay: Inhibition of CYP2C9 in human liver microsomes preincubated for 5 mins followed by NADPH addition at 10 uM measured after 10 mins by LC-MS/MS analysis relative to control; assay type: ADME
[1] = system: Mycobacterium tuberculosis; assay: Antibacterial activity against Mycobacterium tuberculosis by AlamarBlue assay; assay type: functional
[2] = Selectivity index, ratio of IC50 for African green monkey Vero cells to MIC for Mycobacterium abscessus CIP104536; assay type: toxicity; settings: read-out: Selectivity Index
[3] = system: Mycobacteroides abscessus; assay: Antibacterial activity against CF patient derived Mycobacterium abscessus subsp. massiliense isolate 210 rough variant after 3 to 5 days by two fold serial dilution method; assay type: functional
Method in brief: (§1)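 Broth microdilution in cation-adjusted Mueller−Hinton broth per CLSI; inoculum 5 × 10^6 CFU/mL of exponential-phase bacteria; two-fold serial dilutions, solvent-only wells as control; 30 °C for 3−5 days; MIC read visually and confirmed by absorbance at 560 nm; triplicate on three independent occasions.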

[4] = Antibacterial activity against CF patient derived Mycobacterium abscessus subsp. bolletii isolate 97 smooth variant after 3 to 5 days by two fold serial dilution method; assay type: functional; settings: Mycobacteroides abscessus; method in brief: as §1
[5] = system: Mycobacteroides abscessus; assay: Antibacterial activity against non CF patient derived Mycobacterium abscessus subsp. abscessus isolate 3022 rough variant after 3 to 5 days by two fold serial dilution method; assay type: functional; method in brief: as §1
CYP2D6 = CYP2D6 (Homo sapiens, UniProt P10635); assay: Inhibition of CYP2D6 in human liver microsomes preincubated for 5 mins followed by NADPH addition at 10 uM measured after 10 mins by LC-MS/MS analysis relative to control; assay type: ADME
Salmonella typhimurium [6] = assay: Mutagenicity in Salmonella typhimurium TA100 assessed as increase in revertant colonies at 0.24 to 500 ug/well after 72 hrs by Ames test relative to control; assay type: toxicity; settings: salmonella enterica subsp. enterica serovar typhimurium
Method in brief: (§2)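 Reverse mutation at histidine locus in S. typhimurium TA98 (frameshift) and TA100 (base-pair substitution), with and without S9; 0.24−500 μg/well; 37 ± 2 °C for 72 h, triplicates; DMSO vehicle; sodium azide, 2-nitrofluorene, 2-aminoanthracene positive controls; positive if revertants rise ≥2-fold over negative control dose-dependently.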

[7] = system: Mycobacteroides abscessus; assay: Antibacterial activity against CF patient derived Mycobacterium abscessus subsp. abscessus isolate 2524 rough variant after 3 to 5 days by two fold serial dilution method; assay type: functional; method in brief: as §1
CYP2C8 = molecular target: T1, CYP2C8 (Homo sapiens, UniProt P10632); assay: Inhibition of CYP2C8 in human liver microsomes preincubated for 5 mins followed by NADPH addition at 10 uM measured after 10 mins by LC-MS/MS analysis relative to control; assay type: ADME
T1 sequence (P10632 whole entry): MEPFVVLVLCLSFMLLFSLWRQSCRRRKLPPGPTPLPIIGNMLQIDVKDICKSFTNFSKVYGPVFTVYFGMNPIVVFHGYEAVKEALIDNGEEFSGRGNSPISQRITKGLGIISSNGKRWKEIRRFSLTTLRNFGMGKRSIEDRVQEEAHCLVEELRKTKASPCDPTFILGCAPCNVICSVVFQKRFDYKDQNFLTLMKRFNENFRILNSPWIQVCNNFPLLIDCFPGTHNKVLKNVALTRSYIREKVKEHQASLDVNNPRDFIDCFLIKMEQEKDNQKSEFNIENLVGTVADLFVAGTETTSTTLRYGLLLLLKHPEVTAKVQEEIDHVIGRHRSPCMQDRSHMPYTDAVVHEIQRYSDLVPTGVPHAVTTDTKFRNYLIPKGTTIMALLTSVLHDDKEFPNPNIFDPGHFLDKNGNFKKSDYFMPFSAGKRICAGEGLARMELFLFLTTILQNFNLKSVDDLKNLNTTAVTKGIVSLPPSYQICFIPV

Salmonella typhimurium [8] = assay: Mutagenicity in Salmonella typhimurium TA98 assessed as increase in revertant colonies at 0.24 to 500 ug/well after 72 hrs by Ames test relative to control; assay type: toxicity; settings: salmonella enterica subsp. enterica serovar typhimurium; method in brief: as §2
[9] = system: Mycobacteroides abscessus; assay: Antibacterial activity against CF patient derived Mycobacterium abscessus subsp. massiliense isolate 111 smooth variant after 3 to 5 days by two fold serial dilution method; assay type: functional; method in brief: as §1
[10] = system: Mycobacteroides abscessus; assay: Antibacterial activity against CF patient derived Mycobacterium abscessus subsp. massiliense isolate 120 smooth variant after 3 to 5 days by two fold serial dilution method; assay type: functional; method in brief: as §1
[11] = system: Mycobacteroides abscessus; assay: Antibacterial activity against Mycobacterium abscessus CIP104536 smooth variant infected in PMA activated THP-1 macrophages assessed as reduction in viable colony forming unit at 3 ug/ml measured upto 4 days post treatment; assay type: functional
Method in brief: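 THP-1 cells in RPMI with 10% FBS, differentiated with 20 ng/mL PMA for 48 h at 37 °C; infected at MOI 1:2 for 2 h under 5% CO2; washed, 200 μg/mL amikacin for 1 h, washed; drug medium renewed daily; lysed in 1% Triton X100 at 0, 48, 96 h and plated for CFU; triplicates, two independent experiments.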

Liver = assay: Intrinsic clearance in rat liver microsomes at 0.5 uM in presence of NADPH by LC-MS/MS analysis; assay type: ADME, microsome
Method in brief: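 Compound (0.5 μM) incubated with mouse or rat liver microsomes plus NADPH regenerating system; aliquots every 3 min over 30 min analysed for parent by LC-MS/MS; monoexponential decay rate normalized to microsomal protein, expressed as mL/min/g liver.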

[12] = Protein binding in mouse plasma at 5 uM after 10 mins by LC-MS/MS analysis; assay type: ADME, cell-free; settings: read-out: PPB (converted)
Method in brief: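 Ultracentrifugation method: 5 μM compound in mouse or rat plasma (from DMSO stock), 10 min at 37 °C; total concentration from incubated plasma, unbound from middle-layer supernatant after 200000g for 4.5 h; niflumic acid internal standard, acetonitrile, filtered, LC-MS/MS.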

[13] = system: Mycobacteroides abscessus; assay: Antibacterial activity against Mycobacterium abscessus CIP_PIPD1 harboring MAB_4508 g925c/A309P mutant after 3 to 5 days by two fold serial dilution method; assay type: functional; method in brief: as §1
[14] = system: Mycobacteroides abscessus; assay: Antibacterial activity against Addison's disease patient derived Mycobacterium abscessus subsp. massiliense isolate CIP108297 smooth variant after 3 to 5 days by two fold serial dilution method; assay type: functional; method in brief: as §1
[15] = system: Mycobacteroides abscessus; assay: Antibacterial activity against CF patient derived Mycobacterium abscessus subsp. massiliense isolate 100 smooth variant after 3 to 5 days by two fold serial dilution method; assay type: functional; method in brief: as §1
[16] = system: Mycobacteroides abscessus; assay: Antibacterial activity against CF patient derived Mycobacterium abscessus subsp. abscessus isolate 2648 rough variant after 3 to 5 days by two fold serial dilution method; assay type: functional; method in brief: as §1
CYP2C19 = CYP2C19 (Homo sapiens, UniProt P33261); assay: Inhibition of CYP2C19 in human liver microsomes preincubated for 5 mins followed by NADPH addition at 10 uM measured after 40 mins by LC-MS/MS analysis relative to control; assay type: ADME
[17] = system: Mycobacteroides abscessus; assay: Antibacterial activity against Mycobacterium abscessus CIP104536 smooth variant assessed as reduction in viable colony forming unit at […] after 4 days by time-kill assay; assay type: functional

Sequence of CYP2C9 (P11712 whole entry): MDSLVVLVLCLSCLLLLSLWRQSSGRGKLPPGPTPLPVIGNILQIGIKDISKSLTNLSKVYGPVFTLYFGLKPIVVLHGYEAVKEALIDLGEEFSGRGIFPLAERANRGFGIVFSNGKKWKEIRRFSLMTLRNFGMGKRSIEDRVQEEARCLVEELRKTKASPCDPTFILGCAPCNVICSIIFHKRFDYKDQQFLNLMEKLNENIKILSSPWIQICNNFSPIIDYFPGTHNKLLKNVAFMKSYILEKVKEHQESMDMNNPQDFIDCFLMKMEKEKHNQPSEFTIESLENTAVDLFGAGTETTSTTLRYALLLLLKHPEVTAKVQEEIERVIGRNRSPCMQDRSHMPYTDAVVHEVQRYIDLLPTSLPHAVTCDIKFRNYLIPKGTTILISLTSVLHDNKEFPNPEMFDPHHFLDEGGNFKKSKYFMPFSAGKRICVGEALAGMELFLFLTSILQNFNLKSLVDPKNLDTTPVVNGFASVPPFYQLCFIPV
Sequence of Cytochrome P450 2D6 (P10635 whole entry): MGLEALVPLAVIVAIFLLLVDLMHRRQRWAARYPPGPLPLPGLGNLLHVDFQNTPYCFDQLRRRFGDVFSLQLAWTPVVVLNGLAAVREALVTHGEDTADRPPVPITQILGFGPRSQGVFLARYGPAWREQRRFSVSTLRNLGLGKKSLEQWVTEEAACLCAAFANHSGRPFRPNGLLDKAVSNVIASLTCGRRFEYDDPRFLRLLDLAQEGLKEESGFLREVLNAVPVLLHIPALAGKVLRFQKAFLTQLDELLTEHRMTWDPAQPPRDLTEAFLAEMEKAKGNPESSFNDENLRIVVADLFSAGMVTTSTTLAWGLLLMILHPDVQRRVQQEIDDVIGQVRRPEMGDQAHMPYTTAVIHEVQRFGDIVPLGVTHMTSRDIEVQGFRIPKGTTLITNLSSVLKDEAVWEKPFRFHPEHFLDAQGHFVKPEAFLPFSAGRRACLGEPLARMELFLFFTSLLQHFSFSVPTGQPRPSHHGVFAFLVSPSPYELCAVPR
Sequence of CYP2D6 (P10635 whole entry): as above
Sequence of CYP2C19 (P33261 whole entry): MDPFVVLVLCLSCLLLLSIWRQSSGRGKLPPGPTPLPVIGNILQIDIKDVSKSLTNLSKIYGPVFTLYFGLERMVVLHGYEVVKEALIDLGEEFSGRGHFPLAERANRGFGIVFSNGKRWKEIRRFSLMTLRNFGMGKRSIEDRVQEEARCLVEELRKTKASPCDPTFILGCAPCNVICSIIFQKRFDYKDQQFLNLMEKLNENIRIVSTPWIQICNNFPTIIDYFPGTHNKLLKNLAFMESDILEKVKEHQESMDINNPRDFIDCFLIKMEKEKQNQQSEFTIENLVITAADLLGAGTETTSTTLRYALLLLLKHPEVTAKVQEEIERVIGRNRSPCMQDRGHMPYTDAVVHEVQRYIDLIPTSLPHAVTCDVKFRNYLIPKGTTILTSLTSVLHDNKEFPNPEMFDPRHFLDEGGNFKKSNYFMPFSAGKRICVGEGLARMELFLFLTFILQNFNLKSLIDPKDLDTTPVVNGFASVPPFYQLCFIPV

O=C(NC1CCCCCC1)c1cc2c(Cl)cc(Cl)cc2[nH]1
IC50 (Cytochrome P450 2D6): ≤ 20 µM
inhibition at 10 min, 10 µM (CYP2C9): 6%
MIC=<90 [1]: 0.0039 µg/mL (≈ 0.012 µM)
selectivity ratio [2]: 64 to 128
MIC [3]: 0.125 µg/mL (≈ 0.384 µM)
MIC [4]: 0.125 µg/mL (≈ 0.384 µM)
MIC [5]: 0.125 µg/mL (≈ 0.384 µM)
inhibition at 10 min, 10 µM (CYP2D6): 10%
fold change (FC) (Salmonella typhimurium [6]): < 2
MIC [7]: 0.125 µg/mL (≈ 0.384 µM)
inhibition at 10 min, 10 µM (CYP2C8): 20%
fold change (FC) (Salmonella typhimurium [8]): < 2
MIC [9]: 0.125 µg/mL (≈ 0.384 µM)
MIC [10]: 0.125 µg/mL (≈ 0.384 µM)
Activity [11]: Active
CLH (Liver): 6.3 mL/min/g
fraction unbound at 10 min, 5 µM [12]: 0.011
MIC [13]: 32 µg/mL (≈ 98.4 µM)
MIC [14]: 0.125 µg/mL (≈ 0.384 µM)
MIC [15]: 0.125 µg/mL (≈ 0.384 µM)
MIC [16]: 0.125 µg/mL (≈ 0.384 µM)
inhibition at 40 min, 10 µM (CYP2C19): 4%
Activity [17]: Active
